Experimental data: ChEMBL document CHEMBL1145269, “Synthesis and evaluation of urea-based indazoles as melanin-concentrating hormone receptor 1 antagonists for the treatment of obesity” (Bioorg Med Chem Lett, 2005)

Experiments:
[1] = Maximum plasma compound (10 mg/kg, p.o.) concentration in diet-induced obese mice; assay type: ADME, organism-based; set-up: dose 10 mg/kg, route oral; settings: mouse, po
[2] = target: Melanin-concentrating hormone receptor 1 (Homo sapiens) (UniProt Q99705); assay: Inhibitory concentration against human Melanin-concentrating hormone receptor 1 expressed in IMR-32 cells using [125I]MCH
[3] = Area under curve in diet-induced obese mice plasma at 10 mg/kg (p.o.) concentration; n=3; assay type: ADME, organism-based; set-up: dose 10 mg/kg, route oral; settings: mouse, in vivo, po
[4] = target: Melanin-concentrating hormone receptor (Homo sapiens, UniProt Q969V1+Q99705); assay: Inhibition of Melanin-concentrating hormone (MCH) mediated [Ca2+] release in IMR-32 cells; assay type: functional, cell-based
[5] = Area under curve in diet-induced obese mice brain at 10 mg/kg (p.o.) concentration; n=3; assay type: ADME, organism-based; set-up: dose 10 mg/kg, route oral; settings: mouse, in vivo, po
[6] = target: Melanin-concentrating hormone receptor 1 (Homo sapiens) (UniProt Q99705); assay: Inhibitory concentration against Melanin-concentrating hormone receptor 1 in human IMR-32 cells
[7] = Area under curve in diet-induced obese mice plasma at 10 mg/kg (p.o.) concentration; assay type: ADME, organism-based; set-up: dose 10 mg/kg, route oral; settings: mouse, in vivo, po
[8] = Area under curve in diet-induced obese mice brain at 10 mg/kg (p.o.) concentration; assay type: ADME, organism-based; set-up: dose 10 mg/kg, route oral; settings: mouse, in vivo, po
[9] = system: Mus musculus; assay: Compound (100 mg/kg, bid) tested for reduction of fat mass in mice (vehicle=22.1); assay type: functional
[10] = system: Mus musculus; assay: Mean cumulative food intake of mice on day 5 after treatment with compound at 100 mg/kg; n=12; assay type: functional
How it was run: (§1)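 Chronic study in DIO mice fed a 60 kcal % fat diet ad libitum, dosed by oral gavage bid for 14 days at 30 or 100 mg/kg in 1% Tween 80/water (4 mL/kg). Food weighed on the first day and periodically thereafter. Cumulative intake reported on days 1, 5, 7, 11 and 14; mean ± SEM, n = 12.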

[11] = system: Mus musculus; assay: Body weight of the mice after treatment with the compound (100 mg/kg, p.o.) on day 14 (Vehicle=46.9 1 0.8); assay type: functional
[12] = system: Mus musculus; assay: Body weight of the mice after treatment with the compound (30 mg/kg, p.o.) on day 14 (Vehicle=46.9 1 0.8); assay type: functional
[13] = system: Mus musculus; assay: Percent change of mice body weight after treatment with the compound (100 mg/kg, p.o.) to that of vehicle; assay type: functional
[14] = system: Mus musculus; assay: Mean cumulative food intake of mice on day 1 after treatment with compound at 100 mg/kg; n=12; assay type: functional; how it was run: as §1
[15] = system: Mus musculus; assay: Mean cumulative food intake of mice on day 7 after treatment with compound at 30 mg/kg; n=12; assay type: functional; how it was run: as §1
[16] = system: Mus musculus; assay: Percent change of mice body weight after treatment with the compound (30 mg/kg, p.o.) to that of vehicle; assay type: functional
[17] = system: Mus musculus; assay: Body weight of the mice after treatment with the compound (100 mg/kg, p.o.) on day 0 (Vehicle=45.0 1 0.7); assay type: functional
[18] = system: Mus musculus; assay: Mean cumulative food intake of mice on day 1 after treatment with compound at 30 mg/kg; n=12; assay type: functional; how it was run: as §1
[19] = system: Mus musculus; assay: Mean cumulative food intake of mice on day 14 after treatment with compound at 100 mg/kg; n=12; assay type: functional; how it was run: as §1
[20] = system: Mus musculus; assay: Mean cumulative food intake of mice on day 5 after treatment with compound at 30 mg/kg; n=12; assay type: functional; how it was run: as §1
[21] = system: Mus musculus; assay: Body weight of the mice after treatment with the compound (30 mg/kg, p.o.) on day 0 (Vehicle=45.0 1 0.7); assay type: functional
[22] = system: Mus musculus; assay: Mean cumulative food intake of mice on day 14 after treatment with compound at 30 mg/kg; n=12; assay type: functional; how it was run: as §1
[23] = system: Mus musculus; assay: Mean cumulative food intake of mice on day 11 after treatment with compound at 100 mg/kg; n=12; assay type: functional; how it was run: as §1
[24] = system: Mus musculus; assay: Mean cumulative food intake of mice on day 11 after treatment with compound at 30 mg/kg; n=12; assay type: functional; how it was run: as §1
[25] = system: Mus musculus; assay: Mean cumulative food intake of mice on day 7 after treatment with compound at 100 mg/kg; n=12; assay type: functional; how it was run: as §1
[26] = Maximum brain compound (10mg/kg, p.o.) concentration in diet-induced obese mice; assay type: ADME, organism-based; set-up: dose 10 mg/kg, route oral; settings: mouse, po
[27] = system: Mus musculus; assay: Mean cumulative food intake of mice on day 1 after treatment with compound at 10 mg/kg; n=12; assay type: functional
How it was run: (§2)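 DIO mice, kept on a high-fat diet (60 kcal % fat, 5.2 kcal/g) for about 16 weeks with ad libitum feeding. Given 10 mg/kg po by gavage qd for 14 days in 1% Tween 80/water at 4 mL/kg, alongside vehicle. Food weighed on the first day and periodically thereafter; cumulative intake reported at days 1, 5, 7, 11 and 14. Mean ± SEM, n = 12.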

[28] = system: Mus musculus; assay: Percent change of mice body weight after treatment with the compound (10 mg/kg, p.o.) to that of vehicle; n=12; assay type: functional
[29] = system: Mus musculus; assay: Body weight of the mice after treatment with the compound (10 mg/kg, p.o.) on day 14 (Vehicle=46.9 1 0.8); n=12; assay type: functional
[30] = system: Mus musculus; assay: Body weight of the mice after treatment with the compound (10 mg/kg, p.o.) on day 0 (Vehicle=45.0 1 0.7); n=12; assay type: functional
[31] = system: Mus musculus; assay: Mean cumulative food intake of mice on day 14 after treatment with compound at 10 mg/kg; n=12; assay type: functional; how it was run: as §2
[32] = system: Mus musculus; assay: Mean cumulative food intake of mice on day 5 after treatment with compound at 10 mg/kg; n=12; assay type: functional; how it was run: as §2
[33] = system: Mus musculus; assay: Mean cumulative food intake of mice on day 7 after treatment with compound at 10 mg/kg; n=12; assay type: functional; how it was run: as §2
[34] = system: Mus musculus; assay: Mean cumulative food intake of mice on day 11 after treatment with compound at 10 mg/kg; n=12; assay type: functional; how it was run: as §2

O=C(NCCc1ccc(Oc2ccccc2)cc1)Nc1ccc2cnn(CCN3CCCC3)c2c1
Cmax [1]: 86 ng/mL
IC50 [2]: 34.3 nM
AUC [3]: 0.335 µg/h/g
IC50 [4]: 0.178 µM
AUC [5]: 0 µg/h/g

O=C(NCc1ccc(Oc2ccccc2)cc1)Nc1ccc2c(cnn2CCN2CCCC2)c1
IC50 [2]: 508 nM
IC50 [4]: > 10 µM

O=C(Nc1ccc(Oc2ccccc2)cc1)Nc1cccc2c1cnn2CCN1CCCC1
IC50 [2]: 1850 nM
IC50 [4]: > 10 µM

O=C1N(c2ccc(Oc3ccccc3)cc2)CCN1c1ccc2c(cnn2CCN2CCCC2)c1
IC50 [2]: 19.8 nM
IC50 [4]: 1.12 µM

O=C(Nc1ccc(Oc2ccccc2)cc1)Nc1ccc2cnn(CCN3CCCC3)c2c1
IC50 [2]: 581 nM
IC50 [4]: > 10 µM

O=C(Nc1ccc(OCc2ccccc2)cc1)Nc1ccc2cnn(CCN3CCCC3)c2c1
IC50 [2]: 113 nM
IC50 [4]: 7.14 µM

O=C(NCCc1ccc(Oc2ccccc2)cc1)Nc1ccc2c(cnn2CCN2CCCC2)c1
IC50 [2]: 545 nM
IC50 [4]: > 10 µM

O=C(Nc1ccc(OCc2ccccc2)cc1)Nc1ccc2c(cnn2CCN2CCCC2)c1
IC50 [2]: 41.3 nM
IC50 [4]: > 10 µM

O=C(Nc1ccc(OCc2ccccc2)cc1)Nc1cccc2c1cnn2CCN1CCCC1
IC50 [2]: 1050 nM
IC50 [4]: > 10 µM

O=C(Cc1ccc(OCc2ccccc2)cc1)Nc1ccc2cnn(CCN3CCCC3)c2c1
IC50 [6]: 1.4 nM
AUC [7]: 2.12 µg/h/mL
AUC [8]: 1.33 µg·h/g
Cmax [1]: 596 ng/mL
IC50 [4]: 0.011 µM

O=C(Nc1ccc2cnn(CCN3CCCC3)c2c1)NC1CCN(Cc2ccccc2)CC1
IC50 [2]: 4510 nM
IC50 [4]: > 10 µM

CC(C)CNCCn1ncc2cc(NC(=O)Nc3ccc(Oc4ccccc4)cc3)ccc21
IC50 [2]: 1.8 nM
IC50 [4]: 0.751 µM

O=C(Nc1ccc(Oc2ccccc2)cc1)Nc1ccc2c(cnn2CCN2CCCC2)c1
Activity [9]: 16.6 g
Activity [10]: 7.86
Body weight [11]: 36.3 g
Body weight [12]: 42.3 g
Change in body weight [13]: -17.1%
Activity [14]: 2.17
Activity [15]: 20.1
Change in body weight [16]: -3.41%
Cmax [1]: 246 ng/mL
Body weight [17]: 42.5 g
Activity [18]: 3
AUC [3]: 5.35 µg/h/g
Activity [19]: 29.4
Activity [20]: 11.2
Body weight [21]: 42.3 g
AUC [5]: 1.43 µg/h/g
Activity [22]: 39.8
Activity [23]: 23.6
Activity [24]: 32.4
Activity [25]: 13.6
Cmax [26]: 260 ng/g

NC(=O)C1CCN(CCCn2ncc3cc(NC(=O)Nc4ccc(Oc5ccccc5)cc4)ccc32)CC1
IC50 [2]: 40.6 nM
IC50 [4]: 2.88 µM

O=C(NCc1ccc(Oc2ccccc2)cc1)Nc1ccc2cnn(CCN3CCCC3)c2c1
IC50 [2]: 78.5 nM
IC50 [4]: 0.626 µM

O=C(Nc1ccc(Oc2ccccc2)cc1)Nc1ccc2c(cnn2CCN2CCC(F)(F)C2)c1
IC50 [2]: 305 nM
IC50 [4]: > 10 µM

COC[C@@H]1CCCN1CCCn1ncc2cc(NC(=O)Nc3ccc(Oc4ccccc4)cc3)ccc21
IC50 [2]: 82.9 nM
IC50 [4]: 1.177 µM

O=C(Nc1ccc(Oc2ccccc2)cc1)Nc1ccc2c(cnn2CCN2CCC(O)CC2)c1
IC50 [2]: 6130 nM
IC50 [4]: > 10 µM

O=C(Nc1ccc(Oc2ccccc2)cc1)Nc1ccc2c(cnn2CCCN2CCC(O)CC2)c1
IC50 [2]: 91.5 nM
IC50 [4]: 0.894 µM

O=c1n(-c2ccc(Oc3ccccc3)cc2)ccn1-c1ccc2c(cnn2CCN2CCCC2)c1
Cmax [1]: 543 ng/mL
IC50 [2]: 5.9 nM
AUC [3]: 1.35 µg/h/mL
IC50 [4]: 0.654 µM
AUC [5]: 1.71 µg/h/g
Cmax [26]: 183 ng/g

COC[C@@H]1CCCN1CCn1ncc2cc(NC(=O)Nc3ccc(Oc4ccccc4)cc3)ccc21
IC50 [2]: 38.7 nM
IC50 [4]: 0.516 µM

O=C(Nc1ccc(Oc2ccccc2)cc1)Nc1ccc2c(cnn2CCNC2CCCC2)c1
IC50 [2]: 2.4 nM
IC50 [4]: 0.147 µM

O=C(CNCc1ccc(Oc2ccccc2)cc1)Nc1ccc2ccn(CCN3CCCC3)c2c1
IC50 [6]: 299 nM
AUC [7]: 1.16 µg/h/mL
AUC [8]: 0.674 µg·h/g
IC50 [4]: 1.81 µM

NC(=O)C1CCN(CCn2ncc3cc(NC(=O)Nc4ccc(Oc5ccccc5)cc4)ccc32)CC1
IC50 [2]: 134 nM
IC50 [4]: 0.171 µM

CCN[C@@H](C)Cc1cccc(C(F)(F)F)c1 [DEXFENFLURAMINE]
Activity [27]: 0.89
Change in body weight [28]: 9.12%
Body weight [29]: 39.8 g
Body weight [30]: 42.7 g
Activity [31]: 39.9
Activity [32]: 8.44
Activity [33]: 17.8
Activity [34]: 31.1
